Source: PubChem BioAssay (Johns Hopkins Ion Channel Center)
KCNK9 inh – KCNK9 potassium channel inhibitors, primary screen, HEK293 cells, thallium flux; B-score at 10 µM; FluxOR thallium flux fluorescence; hits give low values; 310,000 compounds, 1.2% hits; Potassium channel subfamily K member 9 (Homo sapiens), Q9NPC2;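 active = ratio B-score over 3 SD below the library mean, with starting fluorescence within 5 SD of its mean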;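 note: negative B-score means less thallium flux so channel inhibition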
hERG rescue – hERG rescue from dofetilide block, primary screen, cell-based, CHO-hERG, FluxOR thallium flux, dofetilide IC70. activation (rescue from dofetilide block), less the hit threshold, % at 10 µM. 310,000 compounds, 0.51% hits. AID 1511, 2009. dofetilide IC70 present;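 active = activation above the mean of controls blocked by dofetilide plus 5 SD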;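 note: thallium influx through hERG after potassium depolarization seen as dye fluorescence rise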
KCNQ1 pot – potentiators or activators of KCNQ1 channel, primary screen, cell-based, thallium flux, high-throughput; CHO-K1 KCNQ1, thallium flux FluxOR fluorescence; hits give high values; B-score at 10 µM; 310,000 compounds, 0.35% hits; AID 2648, 2010;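 active = fluorescence ratio B-score, a plate-corrected score, at least three library SD, with initial intensity B-score within 5 SD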
Target sequence (P51787 whole entry, looked up): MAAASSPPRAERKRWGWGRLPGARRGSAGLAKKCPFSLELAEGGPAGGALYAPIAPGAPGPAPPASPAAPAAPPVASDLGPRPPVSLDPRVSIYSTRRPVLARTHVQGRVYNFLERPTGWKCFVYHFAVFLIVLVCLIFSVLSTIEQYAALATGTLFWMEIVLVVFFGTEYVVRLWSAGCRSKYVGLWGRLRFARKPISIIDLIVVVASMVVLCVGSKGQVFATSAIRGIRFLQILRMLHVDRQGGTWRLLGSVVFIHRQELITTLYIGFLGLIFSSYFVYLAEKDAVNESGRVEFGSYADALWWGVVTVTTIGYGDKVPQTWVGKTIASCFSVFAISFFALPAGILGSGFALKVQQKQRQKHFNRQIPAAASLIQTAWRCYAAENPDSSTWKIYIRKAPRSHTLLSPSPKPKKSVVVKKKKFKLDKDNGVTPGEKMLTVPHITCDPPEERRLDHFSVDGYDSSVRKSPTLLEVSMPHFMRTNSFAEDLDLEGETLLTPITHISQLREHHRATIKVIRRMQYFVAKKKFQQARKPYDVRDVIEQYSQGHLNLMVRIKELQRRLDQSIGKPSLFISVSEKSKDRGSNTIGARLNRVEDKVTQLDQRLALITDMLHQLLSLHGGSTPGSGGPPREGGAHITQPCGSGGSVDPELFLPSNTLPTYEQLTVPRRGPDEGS
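System: Stable KCNQ1 CHO-K1 line | Incubation: 90 min dye loading and 20 min compound exposure, both at room temperature | Measure: Ratio B score | Medium: Assay buffer for compound exposure, DMSO matched across wells | Compound dosing: Single-concentration screen | Probe or stimulus: K+/Tl+ depolarizing stimulus | Measured by: Kinetic FluxOR fluorescence, 10 s baseline plus 110 s post-stimulus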
Kir21 inh – inhibitors of mouse Kir2.1 inward-rectifier potassium channel; AID 1672, 2009; HEK293-Kir2.1, FluxOR thallium flux fluorescence; hits give low values; B-score at 10 µM; 310,000 compounds, 0.85% hits;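 active = fluorescence ratio B-score at or below minus 3 SD of library scores, with starting-brightness B-score within 2 SD, cut at about -4.2 in these data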;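 note: channel flux triggered by added potassium and thallium sulfate stimulus; B-score of peak minus minimum fluorescence over baseline after thallium stimulus; more negative B-score means stronger Kir2.1 block with less thallium influx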
KCNQ1 block – inhibitors of human KCNQ1 channel, primary screen, cell-based, thallium flux, high-throughput | Potassium voltage-gated channel subfamily KQT member 1 (Homo sapiens), P51787 | CHO-K1 KCNQ1, FluxOR thallium flux fluorescence; hits give high values | B-score at 10 µM | 310,000 compounds, 1.3% hits | AID 2642, 2010;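 active = compounds whose thallium flux B-score, printed positive for inhibition, exceeds three library SD while starting fluorescence stays within three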;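 note: channel opened by potassium depolarization with thallium stimulus after 20 min compound exposure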
KCNK3 block – human KCNK3 channel inhibitors, primary screen, CHO cells, FluxOR thallium flux, B-score; Potassium channel subfamily K member 3 (Homo sapiens), O14649; FluxOR fluorescence; hits give low values; B-score at 10 µM; 340,000 compounds, 0.84% hits; AID 602410, 2012;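 active = B-score under library mean minus 4 SD, starting fluorescence ratio at most library mean plus 5 SD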;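 note: more negative B-score means stronger inhibition of thallium flux through KCNK3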
Each line names hits and unclear results; the compound was inactive in the other large screens. This is a sample that favours compounds with a hit; in the whole collection about 3.7% have one here.

Cc1ccc(NC(=O)c2ccccc2NS(=O)(=O)c2ccc(Cl)s2)cc1	KCNK9 inh -7.5
CCOC(=O)c1sc2nc(CC(=O)OC)nc(NCc3ccc(F)cc3)c2c1C	none
Cc1cc(C)c(S(C)(=O)=O)c(S(=O)(=O)c2ccc(Cl)cc2)n1	none
CC1(C)CC(NC(=O)C2CCC(=O)N(C3CC3)C2)CC(C)(C)C1 (centres undefined)	none
COc1cccc(CNC(=O)c2cc(=O)[nH]c3ccc(S(=O)(=O)N4CCOCC4)cc23)c1	none (no result: KCNK9 inh, hERG rescue, KCNQ1 pot, Kir21 inh, KCNQ1 block)
O=C(NCCc1c[nH]c2ccccc12)Nc1ccccc1	KCNK9 inh -6.94
O=C(COc1ccc2ccccc2c1)Nc1cccnc1Cl	none
Cc1nc2ccccc2n1CC(=O)OCC(=O)NC1CC1	none
COc1cc(C2(c3ccc(O)c(OC)c3)C(=O)Nc3c(C)cc(Br)cc32)ccc1O	KCNQ1 pot 9
COc1ccc2nc(SCC(=O)NCC(F)(F)F)[nH]c2c1	hERG rescue 5.2
Cc1cccc(C(=O)N[C@H](C(=O)NCCc2ccc(S(N)(=O)=O)cc2)C(C)C)c1	none
O=S(=O)(c1ccc2ccccc2c1)N1CCc2ccccc21	none
Oc1c(Br)cc(Cl)cc1C=Nc1ccc(N2CCOCC2)cc1	none
COc1ccc(CCN2C(=O)CSC2=S)cc1OC	hERG rescue 4.7
O=[N+]([O-])c1ccc(-c2ccc(/C=N/n3cnnc3)o2)c(Br)c1	hERG rescue 7.5
CC[C@]12c3[nH]c4ccccc4c3CCN1C(=O)C(CC(=O)NCCCOC)C[C@@H]2C(=O)N1CCN(C(=O)c2ccco2)CC1 (some centres undefined)	none (no result: KCNK9 inh, hERG rescue, KCNQ1 pot, Kir21 inh, KCNQ1 block)
Cc1ccc(OCc2nc(C#N)c(N3CCCCC3)o2)cc1	none
COCCOC(=O)c1c(C)oc2ccc(NS(=O)(=O)c3ccccc3)cc12	none
O=C(NC(=S)Nc1ccccc1F)c1ccc(Br)o1	hERG rescue 32, KCNQ1 pot 77
O=C(CNS(=O)(=O)c1ccccc1)Nc1cccc([N+](=O)[O-])c1	none
COc1ccc(C(=O)Nc2ccc(N3CCN(Cc4ccccc4)CC3)cc2)cc1	none
COc1ccccc1CC(=O)Nc1cc2oc3ccccc3c2cc1OC	KCNK9 inh -6.94
COc1cc(CNCCc2c[nH]c3ccccc23)ccc1OCc1ccccc1F	Kir21 inh -8.18
CCC(C)c1ccccc1NC(=S)NC(=O)c1ccco1 (centres undefined)	hERG rescue 31.7, KCNQ1 pot 29
CCOC(=O)CCCNC(=O)CSc1nc2ccc(OCC)cc2[nH]1	hERG rescue 7.2
CCOc1ccc(CCNC(=O)C2(c3ccccc3)CC2)cc1OCC	Kir21 inh -4.5
CCC(CO)Oc1cc(NCc2ccccc2Cl)c2ncn(C(C)C)c2c1 (centres undefined)	none (no result: KCNK9 inh, hERG rescue, KCNQ1 pot, Kir21 inh, KCNQ1 block)
O=C(CCn1c(=O)oc2ccccc21)Nc1nc2ccccc2s1	KCNK9 inh -7.2
CC(=O)c1cc(Cl)ccc1OCc1cccc(S(=O)(=O)N2CCOCC2)c1	none
CCc1c(O)nc(SCc2ccccc2)n(C(C)CC)c1=O (centres undefined)	none
Oc1ccc(N=C/C=C/c2ccc(Br)cc2)cc1-c1nc2ccccc2s1	none (no result: KCNK3 block)
O=C(NC(=S)Nc1ccccc1N1CCCC1)c1ccccc1Br	hERG rescue 13.6, KCNQ1 pot 16
COc1ccc(NS(=O)(=O)c2ccc3c(c2)N(C(C)=O)CC(C)S3)c(OC)c1 (centres undefined)	none
CC(=O)NCCC(=O)Nc1ccc(C)c(F)c1	hERG rescue 5.4
COc1cn(-c2ccccc2)nc1C(=O)Nc1ccc(C)cc1	none
CC(NC(=S)Nc1ccc([N+](=O)[O-])cc1)c1ccncc1 (centres undefined)	KCNQ1 block 7
CCC(C)(C)NC(=O)C1CCCN(S(=O)(=O)c2ccc3c(c2)CC(C)N3C(=O)C2CC2)C1 (centres undefined)	none
c1ccc(-c2cn(-c3ccccc3)c3[n+]2CCCS3)cc1	none
COc1cccc(CN(C)C(=O)c2ccc(NS(=O)(=O)c3ccc4[nH]c(=O)[nH]c4c3)cc2)c1OC	none
Cc1cc(/C=C2\C(=N)N3N=C(C(C)C)SC3=NC2=O)c(C)n1-c1ccccc1	none
Cc1ccc(C)c(Sc2ccc(NC(=O)CCl)cc2)c1	none (no result: KCNK3 block)
CN(C)CCCN(C(=O)c1ccc(S(=O)(=O)N2CCCCCC2)cc1)c1nc2ccc(F)cc2s1	Kir21 inh -5
COc1ccccc1NC(=O)CSCC(=O)N1c2ccccc2CCc2ccccc21	KCNK9 inh -7.1
C=C(C)CC1(NC(C)c2ccccc2)CCCCC1 (centres undefined)	Kir21 inh -4.9
Fc1ccc(NC(=S)NCCc2ccc(Cl)cc2)cc1	Kir21 inh -4.4
CCOC(=O)c1c(C)[nH]c(C)c1C(=O)COC(=O)COc1ccc(Cl)c(C)c1	none (no result: KCNK9 inh, hERG rescue, KCNQ1 pot, Kir21 inh, KCNQ1 block)
Cc1ccc(NC(=O)c2cnn(-c3ccccc3)c2C)cc1	none
O=C(NC(=S)Nc1cccc(Cl)c1N1CCCCC1)c1ccco1	KCNQ1 pot 16
O=C(O)c1ccc(-c2cccc([N+](=O)[O-])c2)o1	none
Cc1ccc(NC(=O)Cc2ccc(Cl)cc2)cc1S(=O)(=O)N1CCCCCC1	KCNK3 block -9.05 (no result: KCNK9 inh, hERG rescue, KCNQ1 pot, Kir21 inh, KCNQ1 block)
COc1ccc2nc(N=Nc3c(O)ccc4ccccc34)sc2c1	hERG rescue 17.5, KCNQ1 pot 15 (no result: KCNK3 block)
CCOc1ccc(N(CC(=O)N2CCN(c3ccccc3OC)CC2)S(=O)(=O)c2ccc(C)cc2)cc1	KCNQ1 block 9
COc1cc(NC(=O)c2cc3cccc(OC)c3o2)cc(C(=O)Nc2cccc(C(F)(F)F)c2)c1	KCNQ1 block 7
